According to ChEMBL document CHEMBL3232757, “Structure-activity relationships for withanolides as inducers of the cellular heat-shock response” (J Med Chem, 2014):
Blank lines part the entries; values can stand above or below the molecule they belong to. Calls of active or inactive are those of the source. No cut-off for these calls is given here.

Assays:
Mus musculus [1] = assay: Induction of heat shock activity in mouse assessed as upregulation of HSP72 protein level in spleen at 25 mg/kg, sc after 18 hrs by immunoblotting analysis; assay type: functional, organism-based; set-up: dose 25 mg/kg
In short: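 Mice were randomly assigned. Dosing was by subcutaneous injection, 25 mg/kg, in hydroxypropyl β-cyclodextrin 30% w/v with DMSO 10% v/v; vehicle controls got an equal volume; five mice per group. Spleens were taken about 18 h later, snap-frozen, pulverized and lysed in nonionic detergent buffer. 15 μg protein/lane went to SDS-PAGE and immunoblotting for HSP72. Band intensity was normalized to β-actin. Variance versus vehicle was compared by F test.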

Mus musculus [2] = assay: Induction of heat shock activity in mouse assessed as upregulation of HSP72 protein level in spleen at 40 mg/kg, sc after 18 hrs by immunoblotting analysis relative to control; assay type: functional, organism-based; set-up: dose 40 mg/kg
In short: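 Mice given a single subcutaneous dose in cyclodextrin vehicle (hydroxypropyl β-cyclodextrin 30% w/v, DMSO 10% v/v). Controls received an equal volume of vehicle alone. Three mice per group at 40 mg/kg. Spleens harvested about 18 h after dosing, snap-frozen and lysed in nonionic detergent buffer. 15 μg protein/lane run on SDS-PAGE and immunoblotted for HSP72 and β-actin. HSP72 band intensity normalized to actin; Student's t test versus vehicle.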

[3] = Cytotoxicity against human CHP100 cells assessed as inhibition of cell survival at 4 uM after 24 hrs by MTT assay relative to control; assay type: functional; conditions: CHP100, 24 h
[4] = Cytotoxicity against human CHP100 cells assessed as inhibition of cell survival after 24 hrs by MTT assay; assay type: functional, cell-based; conditions: CHP100, 24 h
[5] = biological target: Heat shock 70 kDa protein 6 (Homo sapiens) (UniProt P17066); assay: Induction of […] (unknown origin)-mediated heat shock response expressed in human 293T cells coexpressing GFP assessed as heat shock index after overnight incubation by luciferase reporter gene assay relative to control; assay type: cell-based
In short: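 293T cells transduced with a lentiviral EGFP–firefly luciferase fusion under HSP70B′ promoter elements, enriched by heat shock (42 °C, 1 h) plus FACS, then reverse-sorted to remove constitutive expressers. Cells in DMEM/10% FBS were seeded at 20 000/well and given serial dilutions next day, quadruplicate wells, overnight. Read by Steady-Glo luminescence. Index = [Log2(treated/control)]/concentration (μM) at maximal response.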

[6] = Cytotoxicity against human NCI-H929 cells after 3 days by Alamar blue assay; assay type: functional, cell-based; conditions: NCI-H929, 72 h
Mus musculus [7] = organism: Mus musculus; assay: Induction of heat shock protein-mediated heat shock response in mouse 3T3-Y9-B12 cells assessed as heat shock index after 24 hrs by fluorescence assay relative to control; assay type: cell-based
In short: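 Mouse 3T3-Y9-B12 heat-shock reporter cells seeded 20 000/well, left to adhere overnight, then exposed 24 h to compound at 1, 2, or 4 μM. After PBS wash, fluorescence read at excitation 485 nm and emission 530 nm. Heat-shock index calculated as [Log2(treated/control)]/concentration (μM).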

Heat shock 70 kDa protein 6 (Homo sapiens), sequence (P17066 whole entry, the tested form may be a part): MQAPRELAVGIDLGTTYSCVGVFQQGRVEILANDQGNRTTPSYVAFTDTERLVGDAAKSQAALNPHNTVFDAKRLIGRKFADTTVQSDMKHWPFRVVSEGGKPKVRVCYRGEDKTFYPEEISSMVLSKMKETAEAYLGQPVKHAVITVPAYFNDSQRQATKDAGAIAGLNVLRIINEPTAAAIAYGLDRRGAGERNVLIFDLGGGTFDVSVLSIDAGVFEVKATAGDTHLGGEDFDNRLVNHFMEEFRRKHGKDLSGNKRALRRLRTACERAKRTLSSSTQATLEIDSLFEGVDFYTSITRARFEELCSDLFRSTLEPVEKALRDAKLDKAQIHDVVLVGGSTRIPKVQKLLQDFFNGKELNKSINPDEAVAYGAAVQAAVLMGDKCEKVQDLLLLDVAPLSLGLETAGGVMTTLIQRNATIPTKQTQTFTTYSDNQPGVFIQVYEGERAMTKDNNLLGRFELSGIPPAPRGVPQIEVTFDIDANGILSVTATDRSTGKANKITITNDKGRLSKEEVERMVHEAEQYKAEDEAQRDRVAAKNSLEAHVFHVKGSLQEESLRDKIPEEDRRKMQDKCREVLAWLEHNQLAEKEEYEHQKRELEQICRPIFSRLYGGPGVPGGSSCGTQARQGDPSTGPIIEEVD

Compound: CC(=O)OCC1=C(C)C[C@H]([C@@H](C)[C@H]2CC[C@H]3[C@@H]4C[C@H]5O[C@]56[C@H](OC(C)=O)C=CC(=O)[C@]6(C)[C@H]4CC[C@]23C)OC1=O
Activity (Mus musculus [1]): Active | Activity (Mus musculus [2]): Active

Compound: CC(=O)OCC1=C(C)C[C@H]([C@@H](C)[C@H]2CC[C@H]3[C@@H]4C[C@H]5O[C@]56[C@H](O)C=CC(=O)[C@]6(C)[C@H]4CC[C@]23C)OC1=O
inhibition at 4 µM [3]: > 80% | IC50 [4]: 220 nM | Activity [5]: Dose-dependent effect | fold change (FC) [5]: 3.69 | IC50 [6]: 50 nM | fold change (FC) (Mus musculus [7]): 4.7

Activity [5]: Dose-dependent effect | fold change (FC) [5]: 1.35
Compound: CC1=C(CO)C(=O)O[C@@H]([C@@H](C)[C@H]2CC[C@H]3[C@@H]4C[C@H]5O[C@]56[C@@H](O)C=CC(=O)[C@]6(C)[C@H]4CC[C@]23C)C1 [WITHAFERIN A]
inhibition at 4 µM [3]: > 80% | IC50 [4]: 970 nM | IC50 [6]: 250 nM | fold change (FC) (Mus musculus [7]): 2.1 | Activity (Mus musculus [1]): inactive

fold change (FC) [5]: 1.64
Compound: CC(=O)O[C@@H]1C=CC(=O)[C@]2(C)[C@H]3CC[C@]4(C)[C@@H]([C@H](C)[C@H]5CC(C)=C(CO)C(=O)O5)CC[C@H]4[C@@H]3C[C@H]3O[C@]132
inhibition at 4 µM [3]: > 80% | IC50 [4]: 830 nM | IC50 [6]: 250 nM
